Experiment [1] deals with Aspergillus fumigatus. Kind of experiment: Antimicrobial activity against Aspergillus fumigatus isolate DK by Etest method. The experiment is classed as functional. An outline of the steps: (§1)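 Etest on RPMI 1640-2% glucose agar plates, run per the manufacturer's recommendations. Caspofungin Etest end point read after 2 days of incubation.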
Experiment [2] deals with Aspergillus fumigatus. The experiment is described as follows: Antimicrobial activity against Aspergillus fumigatus isolate AT infected in NMRI mouse assessed as survival rate at 2.25 mg/kg, ip. In kind it is functional. The following applies: route intraperitoneal. An outline of the steps: (§2)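 NMRI mice (26 to 30 g) immunosuppressed with cyclophosphamide i.p., 200 mg/kg day −3 and 100 mg/kg day 0. Challenged i.v. on day 0 with 1.5 × 10⁵ CFU in groups of 10 to 13. Dosed in 0.25 ml on days 1 to 4 and 7 to 10: caspofungin i.p., posaconazole orally, or glucose i.p. as control. Scored daily. Survivors killed day 11. AT isolate run in two experiments.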

The test system of experiment [3] is Aspergillus fumigatus. Kind of experiment: Antimicrobial activity against Aspergillus fumigatus isolate AT assessed as amount of mannose in the alkali-insoluble fraction at 0.04 ug/ml. In kind it is functional. An outline of the steps:
(§3)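 Mycelia pretreated by culture with 0.04 μg/ml caspofungin. Cell wall boiled twice in Tris-EDTA-SDS-mercaptoethanol, then alkali-fractionated twice (1 M NaOH/0.05 M NaBH₄, 70°C). Alkali-insoluble fraction (100 μg) digested overnight at 37°C with recombinant endo-β(1,3)-glucanase LamA in pH 6.0 acetate buffer. Read by HPAEC and reducing-sugar assay; hexoses by GC with meso-inositol internal standard. Pretreated values are means of two samples.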

The test system of experiment [4] is Aspergillus fumigatus. The experiment is described as follows: Ratio of FKS1 expression in Aspergillus fumigatus isolate AT to PMA1 expression in Aspergillus fumigatus 293 at 0.25 ug/ml by RT-PCR. In kind it is functional. The procedure, abridged: (§4)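 Strains grown 24 h at 37°C with shaking (150 rpm) in RPMI 1640, with and without 0.25 μg/ml caspofungin. FKS1 transcript measured by real-time PCR, normalised to housekeeping genes (BTU, PMA1). Reported as the expression ratio of AT isolate to each reference strain.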

Experiment [5] relates to Aspergillus fumigatus. The experiment is described as follows: Antimicrobial activity against Aspergillus fumigatus isolate AT assessed as amount of beta-(1,3)-glucan at 0.04 ug/ml. In kind it is functional. An outline of the steps: as §3
In experiment [6] the test system is Aspergillus fumigatus. Kind of experiment: Ratio of FKS1 expression in Aspergillus fumigatus isolate AT to BTU expression in Aspergillus fumigatus 293 at 0.25 ug/ml by RT-PCR. In kind it is functional. An outline of the steps:
as §4

Experiment [7] has as its system Aspergillus fumigatus. Kind of experiment: Antimicrobial activity against Aspergillus fumigatus isolate AT by Etest method. In kind it is functional, organism-based. The procedure, abridged:
as §1

Experiment [8] relates to Aspergillus fumigatus. The experiment is described as follows: Antimicrobial activity against Aspergillus fumigatus isolate DK by microdilution method. In kind it is functional. The following applies: read-out: MEC. An outline of the steps:
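Broth microdilution by the EUCAST method for spore-forming moulds (C. krusei ATCC 6258 control), also a modified EUCAST version with 5 × 10⁴ cells/ml inoculum. Spore-inoculated plates incubated at 35°C for 24 to 48 h, read visually and spectrophotometrically. Azole MIC = lowest dilution giving no growth, ignoring single surface colonies. Echinocandin MEC = lowest concentration giving aberrant growth.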

Experiment [9] relates to Aspergillus fumigatus. The experiment is described as follows: Ratio of FKS1 expression in Aspergillus fumigatus isolate AT to PMA1 expression in Aspergillus fumigatus ATCC 13073 at 0.25 ug/ml by RT-PCR. In kind it is functional. An outline of the steps: as §4
Experiment [10] relates to Aspergillus fumigatus. The experiment is described as follows: Antimicrobial activity against Aspergillus fumigatus isolate A29 by Etest method. In kind it is functional.
Experiment [11] relates to Aspergillus fumigatus. The experiment is described as follows: Antimicrobial activity against Aspergillus fumigatus isolate AT assessed as FKS1 expression by RT-PCR relative to control. In kind it is functional, organism-based. An outline of the steps:
as §4

For experiment [12], the system named is Aspergillus fumigatus. Kind of experiment: Antimicrobial activity against Aspergillus fumigatus isolate DK infected in NMRI mouse assessed as survival rate at 2.25 mg/kg, ip. In kind it is functional. The following applies: route intraperitoneal. An outline of the steps: as §2
Experiment [13] deals with Aspergillus fumigatus. Kind of experiment: Antimicrobial activity against Aspergillus fumigatus isolate AT infected in NMRI mouse assessed as reduction in galactomannan index relative to control. In kind it is functional, organism-based. The procedure, abridged:
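Mice (NMRI) immunosuppressed with cyclophosphamide i.p. (200 mg/kg day −3, 100 mg/kg day 0). Challenged i.v. on day 0 with 1.5 × 10⁵ CFU. Treated on days 1–4 and 7–10 with caspofungin i.p. 2.25 mg/kg, posaconazole orally 5 or 20 mg/kg, or glucose i.p. (controls). Serum galactomannan index measured by Platelia ELISA on day 11 in survivors.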

The subject of experiment [14] is Aspergillus fumigatus. Kind of experiment: Ratio of FKS1 expression in Aspergillus fumigatus isolate AT to BTU expression in Aspergillus fumigatus ATCC 13073 at 0.25 ug/ml by RT-PCR. The experiment is classed as functional. The procedure, abridged: as §4
Experiment [15] relates to Aspergillus fumigatus. Kind of experiment: Antimicrobial activity against Aspergillus fumigatus isolate AT assessed as amount of galactose in the alkali-insoluble fraction at 0.04 ug/ml. The experiment is classed as functional. The procedure, abridged:
as §3

For experiment [16], the system named is Aspergillus fumigatus. The experiment is described as follows: Antimicrobial activity against Aspergillus fumigatus isolate AT assessed as amount of glucose in the alkali-insoluble fraction at 0.04 ug/ml. In kind it is functional. The procedure, abridged: as §3
Experiment [17] concerns Aspergillus fumigatus. The experiment is described as follows: Antimicrobial activity against Aspergillus fumigatus isolate AT assessed as partial growth inhibition by microdilution method. The experiment is classed as functional, organism-based. An outline of the steps:
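Broth microdilution MEC by EUCAST and CLSI methods (one lab used a modified EUCAST inoculum of 5 × 10⁴ cells/ml). Plates inoculated with spores and incubated at 35°C for 24 to 48 h. MEC taken as the lowest concentration giving aberrant growth, read by light microscopy.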

The test system of experiment [18] is Aspergillus fumigatus. Kind of experiment: Antimicrobial activity against Aspergillus fumigatus isolate AT infected in NMRI mouse assessed as survival rate at 20 mg/kg, po. In kind it is functional. The procedure, abridged:
as §2

The subject of experiment [19] is Aspergillus fumigatus. Kind of experiment: Antimicrobial activity against Aspergillus fumigatus isolate AT infected in NMRI mouse assessed as survival rate at 5 mg/kg, po. The experiment is classed as functional. An outline of the steps: as §2
In experiment [20] the test system is Aspergillus fumigatus. The experiment is described as follows: Antimicrobial activity against Aspergillus fumigatus isolate DK infected in NMRI mouse assessed as survival rate at 5 mg/kg, po. The experiment is classed as functional. The procedure, abridged:
as §2

Experiment [21] deals with Aspergillus fumigatus. The experiment is described as follows: Antimicrobial activity against Aspergillus fumigatus isolate DK infected in NMRI mouse assessed as survival rate at 20 mg/kg, po. In kind it is functional. The procedure, abridged: as §2

Converted amounts (≈) assume the structure as drawn. The source made the active and inactive calls. The rule behind the calls is not given here.

`CC[C@H](C)C[C@H](C)CCCCCCCCC(=O)N[C@H]1C[C@@H](O)[C@@H](NCCN)NC(=O)[C@@H]2[C@@H](O)CCN2C(=O)[C@H]([C@H](O)CCN)NC(=O)[C@H]([C@H](O)[C@@H](O)c2ccc(O)cc2)NC(=O)[C@@H]2C[C@@H](O)CN2C(=O)[C@H]([C@@H](C)O)NC1=O` [CASPOFUNGIN]: the Activity in the experiment on Aspergillus fumigatus [1] is 0.125 µg/mL; with Aspergillus fumigatus [3] it was 10%; in the experiment on Aspergillus fumigatus [5], 81%; with Aspergillus fumigatus [15], 16%; with Aspergillus fumigatus [16], 74%. For the same molecule, the survival at 2.25 mg/kg stood at 25% with Aspergillus fumigatus [2] and 100% with Aspergillus fumigatus [12]. In addition, the Ratio in the experiment on Aspergillus fumigatus [4] amounted to 2.9; in the experiment with Aspergillus fumigatus [6] it was 2.78; in the experiment with Aspergillus fumigatus [9], 3.5; with Aspergillus fumigatus [14], 3.41. The outcome in the experiment with Aspergillus fumigatus [7] and in the experiment on Aspergillus fumigatus [11] was inactive. The minimal effective concentration in the experiment on Aspergillus fumigatus [8] is 0.25 µg/mL; with Aspergillus fumigatus [10] (in the assay text read “by microdilution method” for “by Etest method”, read-out: MEC), 0.04 µg/mL. The molecule further gave an MIC against Aspergillus fumigatus [10] of 0.094 µg/mL (≈ 0.086 µM). Also, the result in the experiment on Aspergillus fumigatus [13] and in the experiment on Aspergillus fumigatus [17] was Active.
For the molecule `CC[C@@H]([C@H](C)O)n1ncn(-c2ccc(N3CCN(c4ccc(OC[C@@H]5CO[C@@](Cn6cncn6)(c6ccc(F)cc6F)C5)cc4)CC3)cc2)c1=O` [POSACONAZOLE], the survival at 20 mg/kg in the experiment on Aspergillus fumigatus [18] is 75%; with Aspergillus fumigatus [21], 25%. Also, the figures for the survival at 5 mg/kg with Aspergillus fumigatus [19] and in the experiment with Aspergillus fumigatus [20] were 70% and 16.7%, respectively.

These data come from ChEMBL document CHEMBL1275502, “Establishing in vitro-in vivo correlations for Aspergillus fumigatus: the challenge of azoles versus echinocandins” (2008).
